Runt-CBFb FRET – blocks binding of human RUNX1 Runt domain to CBFb. AID 1496. Q01196+Q13951. 0.46% of 220,000 active. inhibition, % at 20 µM. Cerulean-Runt/Venus-CBFb FRET ratio 530/480, 1 h;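 active = inhibition over about 50% at 20 µM in the single-dose screen, limit read from the data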;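 note: 0% = DMSO wells and 100% = excess unlabeled CBFb competitor control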
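Assay system: Cerulean-tagged RUNX1 Runt domain (FRET donor) fusion protein / Amount: 100 nM each of Venus-CBFb and Cerulean-Runt domain / Medium: Tris buffer pH 7.5 with salts and BSA / Also added: Venus-CBFb 100 nM / Schedule: 1 h complex formation plus 1 h compound treatment, room temperature / Signal: FRET fluorescence / Read-out: loss of energy transfer signal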
Runt-SMMHC FRET – blocks binding of human RUNX1 Runt domain to CBFb-SMMHC; Q01196+Q13951; Cerulean-Runt/Venus-CBFb-SMMHC FRET ratio 530/480, 1 h; inhibition, % at 20 µM; 0.74% of 220,000 active; AID 1434;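 active = mean inhibition across duplicate retests at 20 µM reaching about 50%, limit read from the data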;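 note: 0% = DMSO wells and 100% = wells with excess untagged CBFb-SMMHC; inhibitors lower the FRET ratio by blocking Runt binding to CBFb-SMMHC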
Hck-Nef inh – blocks Nef-activated human Hck kinase. P08631. Recombinant Hck-YEEI plus Nef, Z-Lyte FRET kinase assay. inhibition, % at 20 µM. 0.68% of 220,000 active;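 active = Hck-Nef kinase inhibition above about 50%, limit read from the data; inactive = inhibition below that limit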;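 note: 0% = DMSO with Hck plus Nef and 100% = Hck alone without Nef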
Target sequence (P08631 whole entry, looked up): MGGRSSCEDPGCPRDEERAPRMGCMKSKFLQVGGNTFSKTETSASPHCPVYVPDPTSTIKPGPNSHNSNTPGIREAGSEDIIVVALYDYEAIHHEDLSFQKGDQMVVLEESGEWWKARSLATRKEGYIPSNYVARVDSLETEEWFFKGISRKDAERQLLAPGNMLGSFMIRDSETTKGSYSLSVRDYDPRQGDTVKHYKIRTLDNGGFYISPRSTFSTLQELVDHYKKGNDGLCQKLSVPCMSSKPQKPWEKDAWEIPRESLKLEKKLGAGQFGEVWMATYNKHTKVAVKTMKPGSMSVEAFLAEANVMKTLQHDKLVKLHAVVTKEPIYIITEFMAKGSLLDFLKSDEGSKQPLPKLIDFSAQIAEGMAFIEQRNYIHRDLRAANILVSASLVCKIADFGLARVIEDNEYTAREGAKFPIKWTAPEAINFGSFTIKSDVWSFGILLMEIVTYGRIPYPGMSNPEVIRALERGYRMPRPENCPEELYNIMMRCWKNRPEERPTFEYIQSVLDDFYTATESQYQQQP
RanGTP-Imp inh – inhibitors of RanGTP-importin-beta interaction, primary screen, biochemical, FRET, CFP-Ran, YFP-importin-beta, homogeneous | cell-free CFP-Ran/YFP-importin-beta FRET ratio | inhibition, % (test concentration not listed) | 1.1% of 300,000 active | AID 2216;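 active = more than half of the replicate wells show a fall in the fluorescence ratio signal beyond about 16%, limit read from the data, passing the limit was not always enough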;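 note: 0% = DMSO wells and 100% = Ran loaded with GDP instead of GTP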
* = called active by the depositor; ? = inconclusive; nt = no result shown; + = active, no number. Sampled rows, rich in hits. Any-hit rate of the full collection: about 1.7%.

SMILES | Runt-CBFb FRET | Runt-SMMHC FRET | Hck-Nef inh | RanGTP-Imp inh
CCCCN1C(=O)Cc2c1nc(N)c1c(N)nc(N(CCC)CCC)c(C#N)c21 | 103* | -2 | 15 | 3
O=C(CN(Cc1ccccc1Cl)C(=O)c1csnn1)NC1CCCC1 | nt | nt | nt | 4
CCN1/C(=C2/SC(=S)N(NC(C)=O)C2=O)Sc2ccccc21 | nt | nt | nt | -74
COc1cccc(CNC(=O)c2cccc(Br)c2)c1 | -1 | -4 | 1 | 30*
COc1cccc(CNC(=O)CNS(=O)(=O)c2ccc(Br)s2)c1 | nt | nt | nt | 7
CC(=O)N1CCc2c(sc(NC(=O)Cc3ccc(F)cc3)c2C(N)=O)C1 | nt | nt | nt | 8
Cc1ccccc1C(N)c1ccncc1 (centres undefined) | nt | nt | nt | -2
O=C(O/N=C1\CCS(=O)(=O)c2sccc21)C1CC1 | 0 | 2 | 14 | 101*
CCC(C)(C)n1nnnc1C(c1cc2cccc(C)c2[nH]c1=O)N1CCN(C(=O)c2ccco2)CC1 (centres undefined) | -18 | -131 | 0 | 17*
COc1ccc(C(=O)NNC2=CC(=O)CC(C)(C)C2)cc1 | 3 | 2 | -1 | 33*
CC(C)S(=O)(=O)C1=NSC2=NC(=O)/C(=C\c3ccc(-c4ccccc4)o3)C(=N)N21 | 14 | 82* | 3 | ?
CC(C)Cn1c(N)c(C(=O)NCCN2CCOCC2)c2nc3ccccc3nc21 | 9 | 95* | 43 | 94*
CN(C)CCN1C(=O)C(O)=C(C(=O)c2cc3ccccc3o2)C1c1ccccn1 (centres undefined) | 0 | -10 | 0 | 25*
O=C(CCN1C(=O)/C(=C/c2ccc(F)cc2)SC1=S)N[C@@H](CO)Cc1ccccc1 | nt | nt | nt | 1
CCN1C(=C(C#N)C#N)C=Cc2cc(C)ccc21 | -36 | 77* | 19 | 52*
CCCN1CCC2(CC1)C(C#N)=C(N)Oc1c2sc2nc(C)cc(C)c12 | 6 | 12 | 3 | 26*
COc1cccc(-n2c(C)cc(/C=C3\C(=N)N4N=C(CC(=O)N5CCOCC5)SC4=NC3=O)c2C)c1 | nt | nt | nt | 16*
Cc1c(O)ccc2c(CC(=O)N[C@@H](Cc3c[nH]c4ccccc34)C(=O)O)cc(=O)oc12 | nt | nt | nt | 21*
CSc1nc(NCCOCCO)c2sc3nc(-c4ccco4)c4c(c3c2n1)CCC4 | 24 | -20 | 81* | ?
CN(NC1OC(=O)c2ccccc21)c1ccc(C(F)(F)F)cc1[N+](=O)[O-] (centres undefined) | 0 | -4 | -1 | -4
COC(=O)C1=C(C)N(C)C(=S)N(C)C1c1cccc(Br)c1 (centres undefined) | -1 | -2 | 16 | -1
COc1cc(NC(=O)CCc2c(C)[nH]c(=O)c(C#N)c2C)cc(OC)c1 | nt | nt | nt | -2
NC(=O)c1ccccc1N/C=C/C(=O)c1ccc(F)cc1 | 2 | 1 | 6 | -13
CCCCCn1c(=NC(=O)c2cccnc2)c(C#N)cc2c(=O)n3cccc(C)c3nc21 | nt | nt | nt | 144*
Cc1ccc2c(c1)cc1c(=O)n(CC(=O)NCc3ccccn3)nc(C)n12 | nt | nt | nt | 6
SMILES | Runt-CBFb FRET | Runt-SMMHC FRET | Hck-Nef inh | RanGTP-Imp inh
Cc1ccc(/C(O)=C2\C(=O)C(=O)N(C)C2c2cccc([N+](=O)[O-])c2)cc1 (centres undefined) | nt | nt | nt | 0
O=C(Nc1ccccc1Cl)O/N=C/c1ccncc1 | nt | nt | 1 | 4
N=c1c(C(=O)NCc2ccccc2)cc2c(=O)n3ccccc3nc2n1CCCN1CCOCC1 | 58* | 40 | nt | nt
Cc1ccc(-n2nc(C)c(NS(=O)(=O)c3ccccc3)c2C)cc1C | -1 | 2 | -2 | 36*
COc1ccc(N(C(=O)c2cccnc2)S(=O)(=O)c2ccc(F)cc2)cc1 | nt | nt | nt | 6
CCN(CC(=O)Nc1ccc(NC(C)=O)cc1)C(=O)Cc1ccc(Cl)c(Cl)c1 | nt | nt | nt | -2
Cc1ccccc1-n1c(=O)cc(N2CCc3ccccc3C2)[nH]c1=O | 37 | 76* | -3 | 53*
CN1CCc2c(sc3c2C(=O)NC(/C=C/c2ccco2)N3)C1 (centres undefined) | nt | nt | 4 | 78*
Cc1c(OCC(=O)OC(C)C)ccc2c3c(c(=O)oc12)CCC3 | -5 | 0 | 16 | -3
CCOc1ccc(/C=C(\C(=O)O)c2ccc(S(=O)(=O)N3CCOCC3)s2)cc1OC | 15 | 69* | -8 | 104*
CCCCCCc1cc2cc(-c3nnc(-c4ccccc4O)o3)c(=O)oc2cc1O | 11 | 38 | -17 | 159*
Cc1cccc(CN2CCc3c(OCC(=O)N4CCCc5ccccc54)cccc3C2=O)c1 | -4 | 2 | 0 | 22*
N#CC(C#N)=C/C=C(\Nc1ccc(Cl)cc1)c1ccc(Cl)cc1 | 11 | -2 | 16 | 66*
N#CCCN(C(=O)COC(=O)Cc1c[nH]c2ccccc12)c1ccccc1 | nt | nt | nt | -5
CC1=CC(c2ccc(Cl)cc2)n2nc(NC(=O)CCC(=O)O)nc2N1 (centres undefined) | 29 | 54* | 21 | 1
Cc1ccc(C2=Nn3c(COc4ccc(Cl)cc4)nnc3SC2CC(=O)O)cc1 (centres undefined) | nt | nt | nt | 1
Oc1c(N=Nc2ccccc2)sc2ccccc12 | -6 | -10 | 18 | 29*
CCN(CC)Cc1c(O)c(Cl)cc2c(C)cc(=O)oc12 | 76* | 138* | + | 13
N#Cc1c(N)nc2c3c(sc(=N)c2c1N)NC(=O)CC3c1ccccc1 (centres undefined) | 23 | 40 | 10 | 119*
N=c1c(C(=O)NCc2ccc(F)cc2)cc2c(=O)n3ccccc3nc2n1Cc1cccnc1 | 20 | 59* | 11 | 181*
CCOc1ccc(N=c2oc3cc(O)ccc3cc2C(=O)NCC2CCCO2)cc1 (centres undefined) | 121* | 106* | 35 | 184*
CC1(C)CC(=O)C=C(Nc2ccc(OCC(F)(F)C(F)F)cc2)C1 | -2 | 0 | 1 | 30*
CC(C)(C)c1ccc(NC(=O)C2CCCN(c3cnccn3)C2)cc1 (centres undefined) | nt | nt | nt | 0
O=C(CSCc1cccc(Cl)c1)OCc1nc2ccsc2c(=O)[nH]1 | nt | nt | nt | 6
C/C(=N\NC(=O)c1cc(C2CC2)nc2ccccc12)c1ccc(O)cc1O | nt | nt | nt | 0
O=C(Cc1ccc(F)cc1)NC1CCS(=O)(=O)C1 (centres undefined) | nt | nt | nt | 5
O=S1(=O)c2ccccc2Nc2ccccc21 | nt | nt | nt | 0
Cc1ccc(S(=O)(=O)NC(=O)NCCCN2CCOCC2)cc1 | nt | nt | nt | -1

From PubChem BioAssay
